Compound activity as filed in PubChem BioAssay.
A selection: hits, their analogues and other compounds. The true share with any hit is near 1.9%.
PLC-beta3 inh: blocks human PLC-beta3 enzyme activity; Q01970; Purified PLC-beta3, fluorogenic substrate, fluorescence; inhibition, % at 12.2 µM; 370,000 compounds, 0.18% hits; AID 720704; in the data active = inhibition above about 11%;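 also: 0% = median of compound wells on plate and 100% = full blocker control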
PLC-gamma1 inh: inhibitors of human phospholipase C gamma1 | P19174 | purified PLC-gamma1, fluorogenic substrate, fluorescence | inhibition, % at 12.2 µM | 370,000 compounds, 0.84% hits | AID 720700
proCasp7 act: counter-screen: procaspase-7 (human) activation | P55210 | recombinant procaspase-7, Ac-DEVD-pNA absorbance 405 nm; D23A/D198A/D206A triple mutant, cannot self-cleave; scale: DMSO 0, 5 µM enzyme 100 | activation, % at 8.5 µM | 330,000 compounds, 0.093% hits | AID 463210;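 active = percent activation above the screen-wide mean plus 3 SD, cut at about 25% in these data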
Target sequence (P55210 whole entry D23A/D198A/D206A): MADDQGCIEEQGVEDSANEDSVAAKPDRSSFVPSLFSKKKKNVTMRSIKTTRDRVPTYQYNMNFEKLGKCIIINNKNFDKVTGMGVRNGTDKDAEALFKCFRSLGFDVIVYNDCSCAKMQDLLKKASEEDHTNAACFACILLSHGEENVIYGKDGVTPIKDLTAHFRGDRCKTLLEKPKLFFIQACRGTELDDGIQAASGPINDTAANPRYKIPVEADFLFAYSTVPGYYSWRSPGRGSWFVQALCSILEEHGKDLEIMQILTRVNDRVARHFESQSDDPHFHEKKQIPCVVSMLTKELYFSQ
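signal = Epi-absorbance of released pNA at 405 nm, two timepoints | assay system = Uncleavable procaspase-7 mutant enzyme | reagent = Ac-DEVD-pNA substrate, 400 µM as added | times = 1 h enzyme–compound preincubation and 2 h substrate reaction, both 25 °C | benchmarks = low DMSO alone, high DMSO plus 5 µM PC-7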
proCasp3 act: activates human procaspase-3 | P42574 | recombinant procaspase-3 D3A, Ac-DEVD-pNA absorbance 405 nm | activation, % at 8.5 µM | 330,000 compounds, 0.11% hits | AID 463141;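 active = activation above the mean of all tested compounds plus 3 SD, cut at about 21% in these data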;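 also: 0% = DMSO alone and 100% = DMSO wells spiked with extra 5 µM PC-3 D3A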
Target sequence (P42574 whole entry D9A/D28A/D175A): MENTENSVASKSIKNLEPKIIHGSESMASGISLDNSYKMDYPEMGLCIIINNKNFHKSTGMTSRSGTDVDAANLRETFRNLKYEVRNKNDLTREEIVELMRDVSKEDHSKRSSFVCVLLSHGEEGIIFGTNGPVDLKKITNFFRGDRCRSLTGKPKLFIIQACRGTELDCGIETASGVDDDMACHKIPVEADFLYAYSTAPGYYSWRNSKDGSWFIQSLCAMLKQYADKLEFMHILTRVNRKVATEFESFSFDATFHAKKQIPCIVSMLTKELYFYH
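Assay system: Procaspase-3 D3A mutant, all three cleavage aspartates alanine. Buffer or medium: Zinc-free HEPES saline buffer with Triton X-100. Times: 1 h compound preincubation, 2 h substrate hydrolysis at 25 °C. Measured by: 405 nm absorbance of p-nitroaniline, reads at 0 and 120 min. Read-out basis: percent activation relative to control range. Replicates: singlicate.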
HGIII-sPLA2 inh: Blocks human group III sPLA2 activity | Q9NZ20 | inhibition, % at 12.2 µM | 370,000 compounds, 0.56% hits | AID 743126 | QFRET BODIPY PC-A2 liposome hydrolysis, fluorescence;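 active = inhibition above mean plus 3 SD of compounds lying within the high and low control bounds, cut at about 19% in these data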;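 also: 0% = median of test compound wells and 100% = no enzyme DMSO wells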
Arr AP2 block: blocks beta-arrestin peptide binding to AP2 adaptin; inhibition, % at 10 µM; 340,000 compounds, 0.31% hits; FITC-arrestin peptide / GST-AP2 beads, flow cytometry; AP2 beta2 appendage carries R879A mutation;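 active = inhibition above a set limit, near 3 SD of compounds lacking own fluorescence, cut at about 54% in these data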;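 also: plate controls were DMSO wells for no effect and 5 µM unlabelled arrestin peptide for full effect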
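Test system: GST-tagged AP2 beta2-adaptin appendage (R879A) on 4 µm glutathione beads; also added: fluorescein-tagged arrestin peptide at 50 nM final; timing: 12 min plus 1 h, RT; signal: flow cytometry, FL1 (488/535 nm); read-out: percent drop in bead-associated FITC signal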
PLCgamma1 ctr: inhibits human PLC-gamma1 in PLC-beta3 counter-screen; shares compounds with PLC-gamma1 inh; purified PLC-gamma1, fluorogenic substrate, fluorescence; inhibition, % at 12.3 µM; 3,300 compounds, 3.1% hits; AID 743258
PLCbeta3 conf: confirmation of human PLC-beta3 inhibitors; purified PLC-beta3, fluorogenic substrate fluorescence; shares compounds with PLC-gamma1 inh; AID 743261; 3,300 compounds, 1% hits; inhibition, % at 12.3 µM; in the data active = inhibition above about 11%
Starred values were filed as active, the others as inactive; . = no result shown. Rule as the data show it, unless noted: active = inhibition above about 9.5%; inactive = the rest.

SMILES	PLC-beta3 inh	PLC-gamma1 inh	proCasp7 act	proCasp3 act	HGIII-sPLA2 inh	Arr AP2 block	PLCgamma1 ctr	PLCbeta3 conf
C/C(=N\NC(=O)CSc1nnc(C)s1)c1ccc(O)cc1	10	9.9*	2	0	5	0	0	-2
Cn1c(SCC(=O)NC2(C#N)CCCCC2)nnc1-c1cccnc1	-1	12*	2	9	4	3	-8	-5
Cc1cccc(CC2S/C(=N/N=C/c3ccco3)N(c3ccccc3)C2=O)c1 (stereo not drawn)	4	11*	6	3	-15	14	0	-1
CCCCCCCCN1C(=O)[C@@H](CC(=O)N2CCN(C(=O)OCC)CC2)C[C@@]2(C(=O)OC)C1=C[C@H](C(C)C)O[C@@H]2C1CC1	4	1	.	.	0	.	.	.
CCn1cnnc1SCC(=O)Nc1ccccc1C(=O)NC1CC1	11*	11*	15	1	0	-7	-2	0
Cc1ccc(NC(=O)NNC(=O)c2cc3ccccc3cc2O)c(C)c1	-152	-87	-5	-3	16	-15	.	.
COc1ccc(NC(=O)CCCn2c(=S)[nH]c3ccccc3c2=O)cc1	0	3	12	2	4	2	.	.
CC(=O)C1=C(O)C(=O)N(CCC(=O)O)C1c1ccccc1[N+](=O)[O-] (stereo not drawn)	-9	-11	-21	-15	-4	32	.	.
S=c1[nH]nc(-c2n[nH]c3c2CCC3)n1N=Cc1ccc(OCc2ccccc2)cc1	0	-1	.	.	9	.	.	.
O=C(c1ccc(Br)cc1)c1cc([N+](=O)[O-])ccc1N1CCCCC1	0	14*	-1	-3	5	5	-5	-8
COc1cccc(CNn2c(-c3cccc(C)c3)nc3ccccc3c2=O)c1	11*	5	9	-7	-4	-6	-8	-7
O=S1(=O)c2ccc(N3CC[C@@H](O)C3)cc2O[C@@H]2CCN1C2	-3	-4	.	.	7	.	.	.
CCCS(=O)(=O)N1CCC(C(=O)NCCN2CCC(Cc3ccccc3)CC2)CC1	13*	15*	0	-4	-4	1	-5	-5
CC(C)(C)c1ccc(/C=N/OCC(=O)NCc2ccc(F)cc2)cc1	2	13*	4	4	-9	16	-10	-6
CCC(C)NC(=O)C1(O)c2ccccc2NC(=O)N1c1ccc(C)c(C)c1 (stereo not drawn)	7	11*	13	1	5	4	-7	-19
Cn1ncc(Br)c1C(=O)NC1CCCCC1	-2	-1	6	0	-2	6	.	.
O=C(Nc1ccccc1)OCC(CN1CCCCC1)OC(=O)Nc1ccccc1 (stereo not drawn)	2	0	12	-1	-5	-1	.	.
COc1cccc(C(=O)NNS(=O)(=O)c2ccccc2)c1	3	12*	.	.	2	.	-5	-2
COc1ccc(Cl)cc1S(=O)(=O)N(C)CC(=O)NCc1ccccn1	-6	9.6*	3	-9	4	-9	-1	1
c1ccc(Cn2ncc3c(N4CCN(c5ccccc5)CC4)ncnc32)cc1	1	11*	.	.	0	.	-6	-5
CC1Oc2ccccc2N(CC(=O)Nc2ccc3c(c2)OCO3)C1=O (stereo not drawn)	6	5	12	3	-3	1	.	.
CC(C)(C)OC(=O)NCc1cc(F)ccc1/C=C/S(=O)(=O)NC1CCCC1	4	9.8*	.	.	8	.	-2	2
O=C(Nc1ccccc1C(F)(F)F)c1ccc(F)c(S(=O)(=O)N2CCOCC2)c1	4	13*	-6	2	7	0	1	-4
COc1ccc(NC(=O)Cn2nnc(C(=O)NCc3ccc(C)cc3)c2N)cc1Cl	-6	13*	2	1	3	-23	-2	-2
Cc1[nH]c(=S)c(C#N)c2c1CCCC2	-4	-2	-24	-22	-1	-15	.	.
SMILES	PLC-beta3 inh	PLC-gamma1 inh	proCasp7 act	proCasp3 act	HGIII-sPLA2 inh	Arr AP2 block	PLCgamma1 ctr	PLCbeta3 conf
CCCNC(=O)c1cc(C2CCCCN2C(=O)c2ccc3c(c2)CCO3)on1 (stereo not drawn)	0	48*	.	.	7	.	-6	-4
N/C(=N\C(=O)OCc1ccccc1)N(Cc1ccccc1)C(C#CC1=CCCCC1)Cc1ccccc1 (stereo not drawn)	0	-2	.	.	8	.	.	.
COc1cc2c3cc1Oc1cc(ccc1O)C[C@@H]1c4c(cc(OC)c(O)c4Oc4ccc(cc4)C[C@@H]3N(C)CC2)CC[N+]1(C)C	10	13*	.	.	13	.	-3	-1
CCCCc1ccc(NC(=O)NCc2ccccn2)cc1	-6	1	7	-1	-2	-4	.	.
CCn1c(SCc2ccc(F)cc2)nc2ccccc2c1=O	-1	11*	5	7	6	-1	-4	-6
O=C(CCc1ccccc1)N[C@H]1[C@H](OCc2ccccc2)CCC[C@@]12C(=O)N(Cc1ccccc1)c1ccc(-c3cnccn3)cc12	-133	-99	.	.	-19	.	.	.
O=C(CSc1nc2ccccc2s1)NCCOc1ccc(Cl)cc1	1	0	-4	0	-3	-7	.	.
O=C(Nc1ncc([N+](=O)[O-])s1)C1CCN(S(=O)(=O)c2cnc[nH]2)CC1	13*	7	-3	-8	-18	12	-1	0
Cc1c(C(=O)N2CCCCC2)nnn1-c1nonc1N	2	19*	11	5	-2	21	-7	-3
Cc1ccc(-n2ncc3c2CC(C)(C)CC3NC(=O)CCc2c(C)noc2C)cc1 (stereo not drawn)	-6	-2	.	.	-4	-4	.	.
COC(=O)Cc1cn(-c2ncc(C(F)(F)F)cc2Cl)c2ccccc12	-24	-22	-4	1	-7	0	.	.
COC(=O)C1=C(C)N(Cc2cccc(C(F)(F)F)c2)C(=NCC2CC2)NC1c1ccccc1 (stereo not drawn)	-2	-1	.	.	4	.	.	.
COc1ccc(S(=O)(=O)N2CCN(CCOc3ccccc3Cl)CC2)cc1OC	-5	1	1	-2	-19	1	.	.
